From ChEMBL document CHEMBL1125347, “Synthesis of novel MPTP analogs as potential monoamine oxidase B (MAO-B) inhibitors” (J Med Chem, 1992) come the findings set out here.

In general, Ki refers to the dissociation constant of the complex between target and ligand, obtained from inhibition or displacement. A lower Ki goes with a stronger hold on the target. A word on the kinact: it is the rate constant of inactivation at saturating inhibitor. As usually defined, the Km is the concentration of substrate that gives half-maximal velocity.

For data set [1], the target named is T1, Amine oxidase [flavin-containing] B (Bos taurus, UniProt P56560).
T1 sequence (P56560 whole entry): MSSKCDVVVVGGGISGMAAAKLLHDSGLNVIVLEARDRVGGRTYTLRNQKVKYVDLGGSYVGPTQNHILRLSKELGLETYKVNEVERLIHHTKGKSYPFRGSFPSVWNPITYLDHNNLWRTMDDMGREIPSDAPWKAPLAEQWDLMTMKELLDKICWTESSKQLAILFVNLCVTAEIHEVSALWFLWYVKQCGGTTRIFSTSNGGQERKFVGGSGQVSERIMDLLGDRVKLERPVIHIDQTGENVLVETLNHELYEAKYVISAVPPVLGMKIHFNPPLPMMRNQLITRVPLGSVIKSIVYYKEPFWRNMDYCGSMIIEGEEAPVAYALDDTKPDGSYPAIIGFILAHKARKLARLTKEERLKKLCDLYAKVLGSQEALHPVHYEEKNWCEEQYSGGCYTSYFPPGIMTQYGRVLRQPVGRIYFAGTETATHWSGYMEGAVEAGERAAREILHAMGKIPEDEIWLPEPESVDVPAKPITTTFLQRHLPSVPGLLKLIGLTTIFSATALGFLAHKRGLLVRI
Put plainly: Inhibitory constant against monoamine Oxidase(MAO-B) was determined at a concentration of 50-100 uM.

For data set [2], the target named is T1, Amine oxidase [flavin-containing] B. Nature of the data set: MAO-B Inactivation property expressed as inactivation constant (K inact) was determined at a concentration of 50-100 uM.
A short description of data set [3]: Kinetic parameter KM (nM) for the MAO-B catalyzed oxidation of the compound. Type of data set: ADME. Summed up:
(§1)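 Compound at 0.05-2.5 mM in 100 mM phosphate pH 7.4 was equilibrated 2 min at 37 °C, then 0.05 unit of purified beef liver MAO-B was added. Initial rates were followed by the rise in absorbance of the dihydropyridinium product. KM and Vmax came from Lineweaver-Burk plots. One unit converts 1 μmol benzylamine per min.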

In data set [4] the target is T1, Amine oxidase [flavin-containing] B. Put plainly: Inhibitory constant against monoamine Oxidase(MAO-B) was determined at a concentration of 300-1500 uM.
For data set [5] the target is unchanged. Put plainly: Monoamine oxidase B Inactivation property expressed as inactivation constant (K inact) was determined at a concentration of 300-1500 uM.
Data set [6] can be described thus: Kinetic parameter Vmax (nm/min/unit of MAO-B) for the MAO-B catalyzed oxidation of the compound. Type of data set: ADME. Summed up:
as §1

For data set [7], the target named is T1, Amine oxidase [flavin-containing] B. Put plainly: Inhibitory constant against monoamine Oxidase(MAO-B).
Data set [8] has the same target. Nature of the data set: Monoamine oxidase B Inactivation property expressed as inactivation constant (K inact).
Data set [9] has the same target. Nature of the data set: MAO-B Inactivation property expressed as inactivation constant (K inact).
Data set [10] has the same target. Put plainly: Monoamine oxidase B Inactivation property expressed as inactivation constant (K inact); Not active.
Data set [11] has the same target. Put plainly: Inhibitory constant against monoamine Oxidase (MAO-B); Not active.

With `C#CCN1CC=C(c2ccccc2)CC1`, affinity in data set [1] was put at a Ki of 172 µM. The kinact in data set [2] was 0.004 s⁻¹.

In the case of `CCCN1CC=C(c2ccccc2)CC1`, the Km in [3] stood at 2000 µM. In addition, in [4], the Ki turned out to be 5000 µM. Besides, in data set [5], the kinact was 0.001 s⁻¹. Further, in data set [6], the Vmax was 7.

In [7], `C=CCN1CC=C(c2ccccc2)CC1` showed a Ki of 268 µM. Besides, in data set [8], the kinact was 0.000483 s⁻¹.

As to `C#CC1=CCN(C)CC1`, the Km in [3] is 861 µM. Besides, in data set [9], the kinact is 0.000833 s⁻¹. Also, the affinity in data set [7], expressed as Ki, was 154 µM. The Vmax in [6] is listed as 684.

Molecule `C1=C(c2ccccc2)CCN(C2CCCC2)C1` returned a Ki in [7] of 173 µM. Moreover, the kinact in [8] was 0.00075 s⁻¹.

`C=CC1=CCN(C)CC1`: the Km in data set [3] was 80 µM. In addition, the affinity in [7] corresponds to a Ki of 330 µM. Further, in [6], the Vmax is 190. For the same molecule, the maximal inactivation rate constant (kinact) in data set [8] is 0.00133 s⁻¹.

In the case of `CN1CC=C(c2ccccc2)CC1`, the Km in [3] came out at 390 µM. Also, in [6], the Vmax came to 204.

As for `C1=C(c2ccccc2)CCN(C2CCC2)C1`, the kinact result in [10] is “Not Active”. In data set [11], the Ki entry is “Not Active”.

For the molecule `CN1CC=C(C#Cc2ccccc2)CC1`, in data set [9], the inactivation rate constant (kinact) was 0.00533 s⁻¹. In data set [7], this molecule showed a Ki of 820 µM.
